From ChEMBL document CHEMBL1134286, “Novel erythromycin derivatives with aryl groups tethered to the C-6 position are potent protein synthesis inhibitors and active against multidrug-resistant respiratory pathogens” (J Med Chem, 2001)
Values after ≈ are worked out from the molar mass of the structure shown.

Key:
Staphylococcus aureus [1] = experiment: Minimum inhibitory concentration against Staphylococcus aureus A 5177 MLSB-i; format: functional
Procedure, shortened: (§1)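 MICs were determined by agar dilution following National Committee for Clinical Laboratory Standards recommendations. Values are in µg/mL.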

Staphylococcus aureus [2] = experiment: Minimum inhibitory concentration against Staphylococcus aureus A 5278 MLSB-c; format: functional; procedure, shortened: as §1
Mus musculus [3] = species: Mus musculus; experiment: Mouse protection tests for effective dose against Staphylococcus aureus 10649 ((erythromycin susceptible strain)) infected mice; format: functional
Mus musculus [4] = species: Mus musculus; experiment: Mouse protection tests for effective dose against Streptococcus pneumoniae 6303 ((erythromycin susceptible strain)) infected mice; format: functional
[5] = Minimum inhibitory concentration against Streptococcus pyogenes PIU2548 efflux; format: functional; procedure, shortened: as §1
Staphylococcus aureus [6] = experiment: Minimum inhibitory concentration against Staphylococcus aureus 10649 (erythromycin susceptible strain); format: functional; procedure, shortened: as §1
Streptococcus pneumoniae [7] = experiment: Minimum inhibitory concentration against Streptococcus pneumoniae 5649 efflux; format: functional; procedure, shortened: as §1
[8] = Minimum inhibitory concentration against Streptococcus pneumoniae 5737 MLSB; format: functional; procedure, shortened: as §1
Streptococcus pneumoniae [9] = experiment: Minimum inhibitory concentration against Streptococcus pneumoniae ATCC 6303 Ery-S; format: functional; procedure, shortened: as §1
Streptococcus pneumoniae [10] = experiment: Minimum inhibitory concentration against Streptococcus pneumoniae 6303 (erythromycin susceptible strain); format: functional; procedure, shortened: as §1
[11] = Minimum inhibitory concentration against Streptococcus pyogenes 930MLSB; format: functional; procedure, shortened: as §1
Staphylococcus aureus [12] = experiment: Minimum inhibitory concentration against Staphylococcus aureus ATCC 6538PEry-S; format: functional; settings: ATCC 6538P; procedure, shortened: as §1
[13] = Minimum inhibitory concentration against Streptococcus pyogenes EES 61 Ery-S; format: functional; procedure, shortened: as §1
[14] = Minimum inhibitory concentration against Haemophilus influenzae DILL Amp-R; format: functional; procedure, shortened: as §1
Streptococcus pneumoniae [15] = experiment: Cell free inhibiting activity against MLSB-resistant strain Streptococcus pneumoniae 1813 (methylated ribosomes for transcription/translation assay)
Streptococcus pneumoniae [16] = experiment: Cell free inhibiting activity against erythromycin-susceptible strain Streptococcus pneumoniae 5635 (Wild type ribosomes for transcription/translation assay)
[17] = Minimum inhibitory concentration againstH. influenzae DILL Amp-R; format: functional; settings: Haemophilus influenzae
Procedure, shortened: (§2)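 Whole-cell MIC determined by agar dilution following National Committee for Clinical Laboratory Standards recommendations; values expressed in µg/mL.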

Streptococcus pneumoniae [18] = experiment: Cell free inhibiting activity against erythromycin-susceptible strain Streptococcus pneumoniae 5635 (Wild type ribosomes for transcription/translation assay); format: functional
Procedure, shortened: (§3)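 Cell-free coupled transcription/translation assay using bacterial ribosome S-30 extracts. Wild-type ribosomes were isolated from the erythromycin-susceptible strain S. pneumoniae 5635. Inhibition is reported as IC50 (µM).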

Staphylococcus aureus [19] = experiment: Minimum against Staphylococcus aureus 10649 (erythromycin susceptible strain); format: functional; procedure, shortened: as §1
Streptococcus pneumoniae [20] = experiment: Cell free inhibiting activity against Streptococcus pneumoniae 1813 (methylated ribosomes for transcription/translation assay); format: functional
Streptococcus pneumoniae [21] = experiment: Cell free inhibiting activity against Streptococcus pneumoniae 5635(Wild type ribosomes for transcription/translation assay); format: functional; procedure, shortened: as §3
Streptococcus pneumoniae [22] = experiment: Minimum against Streptococcus pneumoniae 6303 (erythromycin susceptible strain); format: functional; procedure, shortened: as §2
Mus musculus [23] = species: Mus musculus; experiment: Effective dose against Streptococcus pneumoniae 6303 (erythromycin susceptible strain); format: functional
Streptococcus pneumoniae [24] = experiment: Cell free inhibiting activity against MLSB-resistant strain Streptococcus pneumoniae 1813 (methylated ribosomes for transcription/translation assay); remark: listed apart in the source

Row | SMILES | MIC (Staphylococcus aureus [1]) | MIC (Staphylococcus aureus [2]) | ED50 (Mus musculus [3]) | ED50 (Mus musculus [4]) | MIC [5] | MIC (Staphylococcus aureus [6]) | MIC (Streptococcus pneumoniae [7]) | MIC [8] | MIC (Streptococcus pneumoniae [9]) | MIC (Streptococcus pneumoniae [10]) | MIC [11] | MIC (Staphylococcus aureus [12]) | MIC [13] | MIC [14] | IC50 (Streptococcus pneumoniae [15]) | IC50 (Streptococcus pneumoniae [16]) | also measured
1 | CC[C@H]1OC(=O)[C@H](C)C(=O)[C@H](C)[C@@H](O[C@@H]2O[C@H](C)C[C@H](N(C)C)[C@H]2O)[C@](C)(OC/C=C/c2cnc3cccnc3c2)C[C@@H](C)C(=O)[C@H](C)[C@H]2NC(=O)O[C@@]21C | 0.05 µg/mL (≈ 0.0652 µM) | > 100 µg/mL | 12.5 mg/kg | 17.3 mg/kg | 0.5 µg/mL (≈ 0.652 µM) | 0.05 µg/mL (≈ 0.0652 µM) | 1 µg/mL (≈ 1.3 µM) | 0.25 µg/mL (≈ 0.326 µM) | 0.015 µg/mL (≈ 0.0196 µM) | 0.015 µg/mL (≈ 0.0196 µM) | 2 µg/mL (≈ 2.61 µM) | 0.05 µg/mL (≈ 0.0652 µM) | 0.03 µg/mL (≈ 0.0391 µM) | 2 µg/mL (≈ 2.61 µM) | 25000 nM | 100 nM | 
2 | CC[C@H]1OC(=O)[C@H](C)C(=O)[C@H](C)[C@@H](O[C@@H]2O[C@H](C)C[C@H](N(C)C)[C@H]2O)[C@](C)(OCC=Cc2cnc3ccccc3c2)C[C@@H](C)C(=O)[C@H](C)[C@H]2NC(=O)O[C@@]21C [CETHROMYCIN] | 0.05 µg/mL (≈ 0.0653 µM) | > 100 µg/mL | 9.4 mg/kg | 7.8 mg/kg | 0.25 µg/mL (≈ 0.326 µM) | 0.05 µg/mL (≈ 0.0653 µM) | 0.125 µg/mL (≈ 0.163 µM) | 0.25 µg/mL (≈ 0.326 µM) | 0.004 µg/mL (≈ 0.00522 µM) | 0.004 µg/mL (≈ 0.00522 µM) | 1 µg/mL (≈ 1.31 µM) | 0.05 µg/mL (≈ 0.0653 µM) | 0.004 µg/mL (≈ 0.00522 µM) | 2 µg/mL (≈ 2.61 µM) | 28000 nM | 40 nM | 
3 | C=CCO[C@]1(C)C[C@@H](C)C(=O)[C@H](C)[C@@H](O)[C@](C)(O)[C@@H](CC)OC(=O)[C@H](C)[C@@H](O[C@H]2C[C@@](C)(OC)[C@@H](O)[C@H](C)O2)[C@H](C)[C@H]1O[C@@H]1O[C@H](C)C[C@H](N(C)C)[C@H]1O | 12.5 µg/mL (≈ 16.1 µM) | > 100 µg/mL |  |  | 64 µg/mL (≈ 82.7 µM) |  |  |  |  |  | > 128 µg/mL | 0.78 µg/mL (≈ 1.01 µM) |  |  | > 500000 nM |  | MIC [17]: 32 µg/mL (≈ 41.3 µM); IC50 (Streptococcus pneumoniae [18]): 150 nM
4 | CC[C@H]1OC(=O)[C@H](C)C(=O)[C@H](C)[C@@H](O[C@@H]2O[C@H](C)C[C@H](N(C)C)[C@H]2O)[C@](C)(OC/C=C/c2ccc3nccnc3c2)C[C@@H](C)C(=O)[C@H](C)[C@H]2NC(=O)O[C@@]21C | 0.1 µg/mL (≈ 0.13 µM) | > 100 µg/mL | < 6.25 mg/kg | 33.1 mg/kg | 0.25 µg/mL (≈ 0.326 µM) | 0.1 µg/mL (≈ 0.13 µM) | 0.5 µg/mL (≈ 0.652 µM) | 0.25 µg/mL (≈ 0.326 µM) | 0.015 µg/mL (≈ 0.0196 µM) | 0.015 µg/mL (≈ 0.0196 µM) | 1 µg/mL (≈ 1.3 µM) | 0.1 µg/mL (≈ 0.13 µM) | 0.03 µg/mL (≈ 0.0391 µM) | 2 µg/mL (≈ 2.61 µM) | 40000 nM | 80 nM | 
5 | CC[C@H]1OC(=O)[C@H](C)[C@@H](O[C@H]2C[C@@](C)(OC)[C@@H](O)[C@H](C)O2)[C@H](C)[C@@H](O[C@@H]2O[C@H](C)C[C@H](N(C)C)[C@H]2O)[C@](C)(OC)C[C@@H](C)C(=O)[C@H](C)[C@@H](O)[C@]1(C)O [CLARITHROMYCIN] |  |  | 16.7 mg/kg | 27.9 mg/kg |  |  |  |  |  |  |  |  |  |  |  |  | MIC (Staphylococcus aureus [19]): 0.2 µg/mL (≈ 0.267 µM); IC50 (Streptococcus pneumoniae [20]): > 500000 nM; IC50 (Streptococcus pneumoniae [21]): 90 nM; MIC (Streptococcus pneumoniae [22]): 0.03 µg/mL (≈ 0.0401 µM)
6 | CC[C@H]1OC(=O)[C@H](C)[C@@H](O[C@H]2C[C@@](C)(OC)[C@@H](O)[C@H](C)O2)[C@H](C)[C@@H](O[C@@H]2O[C@H](C)C[C@H](N(C)C)[C@H]2O)[C@](C)(O)C[C@@H](C)CN(C)[C@H](C)[C@@H](O)[C@]1(C)O [AZITHROMYCIN] |  |  | 24.8 mg/kg |  |  | 0.78 µg/mL (≈ 1.04 µM) |  |  |  | 0.12 µg/mL (≈ 0.16 µM) |  |  |  |  |  |  | ED50 (Mus musculus [23]): 18.8 mg/kg; IC50 (Streptococcus pneumoniae [20]): > 500000 nM; IC50 (Streptococcus pneumoniae [21]): 170 nM
7 | CC[C@H]1OC(=O)[C@H](C)[C@@H](O[C@H]2C[C@@](C)(OC)[C@@H](O)[C@H](C)O2)[C@H](C)[C@@H](O[C@@H]2O[C@H](C)C[C@H](N(C)C)[C@H]2O)[C@](C)(O)C[C@@H](C)C(=O)[C@H](C)[C@@H](O)[C@]1(C)O [ERYTHROMYCIN] | 6.2 µg/mL (≈ 8.45 µM) | > 100 µg/mL |  |  | 16 µg/mL (≈ 21.8 µM) |  | 32 µg/mL (≈ 43.6 µM) | > 128 µg/mL | 0.06 µg/mL (≈ 0.0818 µM) |  | > 128 µg/mL | 0.2 µg/mL (≈ 0.273 µM) | 0.06 µg/mL (≈ 0.0818 µM) |  |  |  | MIC [17]: 8 µg/mL (≈ 10.9 µM); IC50 (Streptococcus pneumoniae [18]): 120 nM; IC50 (Streptococcus pneumoniae [24]): > 500000 nM
